In ChEMBL document CHEMBL5120910, “Small-Molecule Gankyrin Inhibition as a Therapeutic Strategy for Breast and Lung Cancer” (J Med Chem, 2022):

Legend:
A549 [1] = assay: Antiproliferative activity against human A549 cells assessed as cell growth inhibition measured after 72 hrs by MTT assay; assay type: functional, cell-based; conditions: A549, 72 h
Method in brief: (§1)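 Cells seeded at 2.5 × 10^4 cells/well, allowed 24 h before dosing, then exposed to increasing concentrations (0.5% DMSO final) for 72 h at 37 °C, 5% CO2. MTT added at 1 mg/mL final in complete media for 2 h, formazan dissolved in DMSO, absorbance read at 570 nm. 6–8 repeats per treatment; IC50 from concentration–response fit.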

MDA-MB-231 = assay: Antiproliferative activity against human MDA-MB-231 cells assessed as cell growth inhibition measured after 72 hrs by MTT assay; assay type: functional, cell-based; conditions: MDA-MB-231, 72 h; method in brief: as §1
A549 [2] = assay: Antiproliferative activity against human A549 cells assessed as cell growth inhibition measured at 100 uM after 72 hrs by MTT assay; assay type: functional; parameters: scale not given: the % may be the effect or the level left; method in brief: as §1
[3] = target: T1, 26S proteasome non-ATPase regulatory subunit 10 (Homo sapiens, UniProt O75832); assay: Binding affinity to gankyrin (unknown origin) expressed in Escherichia coli BL21 (DE3) expression system assessed as dissociation constant at 1:1 protein to compound concentration by isothermal titration calorimetry
T1 sequence (O75832 whole entry): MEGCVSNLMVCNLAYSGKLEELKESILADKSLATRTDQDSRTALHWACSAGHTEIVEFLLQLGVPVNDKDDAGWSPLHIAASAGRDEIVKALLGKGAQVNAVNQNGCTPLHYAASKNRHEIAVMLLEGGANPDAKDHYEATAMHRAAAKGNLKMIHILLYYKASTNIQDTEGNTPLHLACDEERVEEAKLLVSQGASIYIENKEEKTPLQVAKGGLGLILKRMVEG

[4] = Metabolic stability in human liver microsomes assessed as compound remaining preincubated for 10 mins followed by NADPH addition measured after 60 mins by HPLC analysis; assay type: ADME, Microsome; conditions: read-out: Stability

IC50 (A549 [1]) [µM] | IC50 (MDA-MB-231) [µM] | Kd [3] [µM] | remaining at 1 h [4] [%] | SMILES | Activity (A549 [2]) [%]
> 100 | 55.1 | – | – | COC(=O)c1ccc(-n2cc(CCCC(=O)Oc3ccc(C)cc3)nn2)cc1 | –
> 100 | > 100 | – | – | COC(=O)c1ccc(-n2cc(CCCOC(=O)c3ccc(C)cc3)nn2)cc1 | –
> 100 | > 100 | – | – | Cc1ccc(S(=O)(=O)OCCCc2cn(-c3ccc(C(F)(F)F)cc3)nn2)cc1 | –
75.7 | 9.7 | – | – | COC(=O)c1ccc(-n2cc(CCCC(=O)Nc3ccc(C)cc3)nn2)cc1 | –
> 100 | 14.2 | – | – | COC(=O)c1ccc(-n2cc(CCCOc3ccc(C)cc3)nn2)cc1 | –
> 100 | > 100 | – | – | COC(=O)c1ccc(-c2nnc(CCCOS(=O)(=O)c3ccc(C)cc3)[nH]2)cc1 | –
> 100 | 58.1 | – | – | COC(=O)c1ccc(-n2nncc2CCCOS(=O)(=O)c2ccc(C)cc2)cc1 | –
79.5 | 79.1 | – | – | COC(=O)c1ccc(-n2cc(CCCc3nnc(-c4ccc(C)cc4)[nH]3)nn2)cc1 | –
> 100 | 2.7 | – | – | COC(=O)c1ccc(-c2cn(CCCC(=O)Nc3ccc(C)cc3)nn2)cc1 | –
> 100 | > 100 | 0.532 | 50 | COC(=O)c1ccc(-n2cc(CCCOS(=O)(=O)c3ccc(C)cc3)nn2)cc1 | 0
> 100 | 33 | – | – | COC(=O)c1ccc(-n2cc(CCCNc3ccc(C)cc3)nn2)cc1 | –
42.3 | > 100 | – | – | COC(=O)c1ccc(-c2cn(CCCC(=S)Nc3ccc(-c4ccccc4)cc3)nn2)cc1 | –

SMILES | IC50 (A549 [1]) [µM] | IC50 (MDA-MB-231) [µM] | Kd [3] [µM] | remaining at 1 h [4] [%] | Activity (A549 [2]) [%]
COC(=O)c1ccc(-n2cc(CCCOS(=O)(=O)c3ccc(-c4ccccc4)cc3)nn2)cc1 | 57.3 | > 100 | – | – | –
